Reference: ChEMBL document CHEMBL3045103, “Antimicrobial and antiurease activities of newly synthesized morpholine derivatives containing an azole nucleus” (Med Chem Res, 2013)
Active and inactive are the calls of the source.

How the values were obtained:
Assay type in all cases: functional
Bacillus cereus = assay: Antibacterial activity against Bacillus cereus 702 Roma after 18 to 24 hr by double microdilution method
Summary of the method: (§1)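 Compounds dissolved in […] as 20.000 μg/mL stock solutions. Tested quantitatively by double microdilution in Mueller–Hinton broth at pH 7.3, with plates incubated 18–24 h at 35 °C. Read-out is the minimal inhibition concentration (MIC) in μg/mL.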

Staphylococcus aureus = assay: Antibacterial activity against Staphylococcus aureus ATCC 25923 after 18 to 24 hr by double microdilution method; summary of the method: as §1
Enterococcus faecalis = assay: Antibacterial activity against Enterococcus faecalis ATCC 29212 after 18 to 24 hr by double microdilution method; summary of the method: as §1
Pseudomonas aeruginosa = assay: Antibacterial activity against Pseudomonas aeruginosa ATCC 43288 after 18 to 24 hr by double microdilution method
Summary of the method: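 Double microdilution in Mueller–Hinton broth, pH 7.3; plates incubated 18–24 h at 35 °C; MIC (μg/mL) determined. Compounds dissolved in hexane as 20.000 μg/mL stock.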

[1] = tested on: Yersinia pseudotuberculosis; assay: Antibacterial activity against Yersinia pseudotuberculosis ATCC 911 after 18 to 24 hr by double microdilution method; summary of the method: as §1
[2] = tested on: Mycolicibacterium smegmatis; assay: Antibacterial activity against Mycobacterium smegmatis ATCC 607 after 48 to 72 hr by double microdilution method
Summary of the method: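 Compounds dissolved in hexane as 20.000 μg/mL stock solutions. MIC (μg/mL) determined quantitatively by double microdilution, using Brain Heart Infusion broth as the growth medium for M. smegmatis.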

Measured: MIC

O=C(CNc1ccc(N2CCOCC2)nc1)NNC(=S)Nc1ccccc1
not listed: [2]
inactive: all other assays above

CCOC(=O)CNc1ccc(N2CCOCC2)nc1
not listed: [2]
inactive: all other assays above

NNC(=O)CNc1ccc(N2CCOCC2)nc1
not listed: [2]
inactive: all other assays above

O=C(CNc1ccc(N2CCOCC2)nc1)N/N=C/C=C/c1ccccc1
inactive: all assays above

O=C(CNc1ccc(N2CCOCC2)nc1)N/N=C/c1ccc(Br)cc1
not listed: [2]
inactive: all other assays above

O=C(CNc1ccc(N2CCOCC2)nc1)N/N=C1\SCC(=O)N1c1ccccc1
inactive: all assays above

O=C(CNc1ccc(N2CCOCC2)nc1)N/N=c1\sc(-c2ccc(Cl)cc2)cn1-c1ccccc1
inactive: all assays above

Sc1nnc(CNc2ccc(N3CCOCC3)nc2)o1
inactive: all assays above

Sc1nnc(CNc2ccc(N3CCOCC3)nc2)n1-c1ccccc1
not listed: [2]
inactive: all other assays above
